Screening data (PubChem BioAssay)
Hits are enriched below; roughly 3.8% of the tested compounds scored in any of these assays.
Beta apoptosis: beta cell apoptosis inhibition; INS-1E cytokine-induced death, ATP luminescence, 48 h; percent of positive-control rescue, neutral wells zero; protection from apoptosis, % (test concentration not listed); actives 0.8% (n = 300,000);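 active = Every replicate reaches about 75%, or at least half do and their mean reaches it too, limit read from the data; inconclusive = At least half of replicates reach the limit but their mean does not; inactive = Under half of replicates reach the limit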;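 note: 0% = cytokine-treated negative control wells and 100% = positive control rescue; higher means more ATP so stronger rescue from cytokine killing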
MC4R antag cAMP: antagonists of human melanocortin 4 receptor (MC4R). MC4R-expressing cells, MTII-stimulated cAMP, LANCE TR-FRET. AID 540295. actives 0.48% (n = 360,000). inhibition, % at 6.5 µM. P32245;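 active = inhibition above its plate's cutoff, the mean of tested wells on that plate plus 3 SD, cut at about 29% in these data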;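 note: 0% = Melanotan II alone and 100% = Melanotan II plus saturating MCL0020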
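System: U2OS cells stably expressing human melanocortin 4 receptor (MC4R). Reagent: Melanotan II challenge after compound preincubation. Doses: 6.5 µM. Times: 30-min compound, 1-h challenge, 1-h detection, room temperature. Measured by: TR-FRET with Eu-cAMP and labeled anti-cAMP, 671 nm. Replicates: singlicate.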
CSC inhib: cancer stem cell inhibition; cancer stem cell-like cells viability, luminescence; inhibition, % at 7.5 µM; actives 1.1% (n = 300,000); AID 2717; in the data active = inhibition above about 75%; inconclusive = no clear call, values can overlap the other calls; tested in HMLE shEcad cells
TMEM16A act: mouse TMEM16A channel activation, primary screen; actives 0.3% (n = 340,000); HEK293 TMEM16A/YFP-H148Q/I152L, iodide quench fluorescence; active compounds read low; Q8BHY3; B-score at 10 µM;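 active = fluorescence-ratio B-score plate-corrected deviation score at least 3 library SD below zero, with starting fluorescence score within 5 deviations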;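 note: channel opened by trigger with iodide after compound preincubation; score built on the fluorescence ratio of max minus min over baseline; more negative score means more quench and so TMEM16A activation or potentiation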
TMEM16A inh: inhibitors of mouse TMEM16A calcium-activated chloride channel; Q8BHY3; HEK293 TMEM16A/YFP iodide influx fluorescence, ionomycin; normalized B-score (activity score, 25-100; higher = stronger inhibition) at 10 µM; actives 1.2% (n = 310,000); AID 588511;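 active = ratio plate-corrected score three or more library SD toward inhibition, starting fluorescence score within five deviations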;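 note: score derived from kinetic fluorescence span divided by baseline fluorescence per well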
MC4R ag barr: human MC4R agonism via beta-arrestin; P32245; U2OS MC4R beta-arrestin complementation, luminescence; percent of melanotan II response, DMSO zero; actives 0.98% (n = 360,000); AID 540308; activation, % at 8.9 µM;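 active = activation above a per-plate cutoff, the mean activation of sample wells on that plate plus 3 SD, cut at about 8% in these data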
MC4R barr conf: human MC4R beta-arrestin agonism confirmation | AID 602192 | U2OS MC4R beta-arrestin recruitment, luminescence; scaled DMSO 0%, Melanotan II 100% | actives 31% (n = 2,400) | shares compounds with MC4R ag barr | activation, % at 8.9 µM;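 active = mean activation across replicates above the hit cutoff set in the earlier primary screen, cut at about 8% in these data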
MOR-DOR barr ag: counter-screen for MC4R agonists: agonists of mu-delta opioid heterodimer | shares compounds with MC4R ag barr | U2OS PathHunter beta-arrestin, beta-gal luminescence; percent of deltorphin B response, DMSO zero | activation, % at 9.2 µM | actives 5.8% (n = 2,400) | AID 602194;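 active = mean activation across replicates exceeds the hit threshold derived in the earlier primary screen, cut at about 18% in these data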;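 note: 100% = deltorphin B at 0.9 µM final and 0% = DMSO alone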
Target sequence (P35372 whole entry, looked up): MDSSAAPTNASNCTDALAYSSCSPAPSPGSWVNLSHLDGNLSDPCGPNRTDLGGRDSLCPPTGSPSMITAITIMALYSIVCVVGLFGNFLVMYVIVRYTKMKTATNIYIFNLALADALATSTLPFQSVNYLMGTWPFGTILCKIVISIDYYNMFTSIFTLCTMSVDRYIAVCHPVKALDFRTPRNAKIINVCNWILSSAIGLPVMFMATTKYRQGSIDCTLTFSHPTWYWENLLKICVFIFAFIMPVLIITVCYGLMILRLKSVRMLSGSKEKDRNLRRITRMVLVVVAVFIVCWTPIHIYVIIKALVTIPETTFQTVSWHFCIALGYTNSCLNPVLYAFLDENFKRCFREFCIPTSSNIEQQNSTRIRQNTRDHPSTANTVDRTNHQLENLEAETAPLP
Target sequence (P41143 whole entry, looked up): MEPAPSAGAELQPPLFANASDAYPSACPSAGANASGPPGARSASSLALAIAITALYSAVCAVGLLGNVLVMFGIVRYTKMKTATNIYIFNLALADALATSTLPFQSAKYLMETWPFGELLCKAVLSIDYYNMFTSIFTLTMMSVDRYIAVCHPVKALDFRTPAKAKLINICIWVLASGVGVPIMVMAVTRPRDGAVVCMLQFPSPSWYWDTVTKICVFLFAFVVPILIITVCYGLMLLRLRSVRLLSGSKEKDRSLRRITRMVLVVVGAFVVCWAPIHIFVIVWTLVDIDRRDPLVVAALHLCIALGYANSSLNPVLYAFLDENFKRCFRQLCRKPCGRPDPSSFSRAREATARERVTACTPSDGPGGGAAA
Starred values were filed as active, the others as inactive; i = inactive; ? = inconclusive; nt = no result given.

SMILES	Beta apoptosis	MC4R antag cAMP	CSC inhib	TMEM16A act	TMEM16A inh	MC4R ag barr	MC4R barr conf	MOR-DOR barr ag
CCCNC(=O)c1ccccc1NC(=O)COc1cccc2c1OC(C)(C)C2	-4.1	16.8	10.8	i	i	-3.0	nt	nt
COc1cc(/C=C(\C#N)c2nc3ccccc3s2)ccc1OCC(=O)Nc1ccccc1	0.6	2.6	?	i	i	48.9*	30.5*	10.0
NC(=O)COC(=O)CC1CC2CCC1C2 (centres undefined)	2.2	1.4	6.3	i	i	-1.9	nt	nt
Cc1sc(NC(=O)CSc2nnc(COc3ccccc3)n2C)c(C#N)c1C	10.8	11.8	-9.1	i	i	7.1	nt	nt
NC(Cc1ccc(Cl)cc1)c1csc(NC(=O)Nc2ccccc2)n1 (centres undefined)	nt	1.4	nt	nt	nt	20.2*	22.2*	12.7
O=C1N/C(=N\N=C\c2cccs2)SC1Cc1cccc(Cl)c1 (centres undefined)	-3.6	-2.3	62.5	i	i	12.3*	1.3	9.1
COc1cc(-c2cc3nc(NCc4ccco4)ccn3n2)cc(OC)c1OC	nt	-1.6	nt	nt	nt	1.3	nt	nt
CCCCn1c(N)c(N(C(=O)CSc2nnc(C)n2-c2ccccc2)C2CCCC2)c(=O)[nH]c1=O	-2.2	0.5	nt	i	nt	-1.1	nt	nt
O=C1NC(=O)C(Cc2c[nH]c3ccccc23)N1 (centres undefined)	2.3	-2.9	-1.5	i	i	-1.3	nt	nt
CC(C)(CNc1ccc(C(F)(F)F)cc1[N+](=O)[O-])N1CCOCC1	-1.3	12.1	15.0	i	i	-1.6	nt	nt
CC1(C(=O)NCC2CCCCC2)CCN1CCc1ccccc1 (centres undefined)	nt	16.5	nt	nt	nt	5.8	nt	nt
CS(=O)(=O)N1CCC(Oc2ccccc2C(=O)N2CCN(CC3CC3)CC2)CC1	-9.1	22.4	-1.1	i	i	-4.5	nt	nt
CC/C(=N/Nc1cccc(C)c1)c1cnnc(SC)n1	11.5	-16.0	7.7	i	i	20.8*	3.6	3.6
CCOC(=O)C(CC(=O)O)NCc1ccco1 (centres undefined)	-5.6	4.2	9.3	i	i	-1.8	nt	nt
O=C(CCN1C(=O)/C(=C/c2ccccc2F)SC1=S)NC1C=CS(=O)(=O)C1 (centres undefined)	-11.7	-2.7	7.9	i	i	10.3*	-1.0	2.0
N#Cc1cn(-c2ccccc2)nc1-c1ccccc1	3.3	0.5	7.1	i	i	11.5*	-1.4	8.6
COc1ccc(CCC(=O)Nc2cccc(S(=O)(=O)N3CCCCCC3)c2)cc1OC	-3.1	12.7	4.3	i	nt	-0.5	nt	nt
COc1ccc2c(c1[N+](=O)[O-])CCC/C2=N/OC(=O)c1ccccc1SC	-7.0	-2.7	nt	i	i	1.3	nt	nt
Oc1ccc(/C=N/N2CCN(C3c4ccccc4-c4ccccc43)CC2)cc1O	3.8	18.4	52.3	i	i	27.6*	13.1*	13.0
O=C(Nc1cccc(Cl)c1)Nc1cccc(Cl)c1	43.1	-2.4	-11.2	i	i	4.5	nt	nt
COc1ccc2c(c1)CCCC2NS(=O)(=O)OCC(Cl)(Cl)Cl (centres undefined)	-1.1	9.2	10.9	i	i	10.4*	2.8	10.3
O=C(Nc1ccc(F)cc1)c1ccc(CSc2ccccc2)o1	-6.3	-1.2	33.6	i	i	-1.3	nt	nt
O=C(Nc1ccc2c(c1)OCO2)c1cc(-c2ccc(O)cc2)on1	nt	-5.3	101.2*	i	i	10.5*	3.7	6.9
O=C(Nc1cc(-c2nc3ccccc3s2)ccc1Cl)c1ccc2c(c1)OCO2	-0.6	6.2	28.0	i	i	24.2*	20.7*	1.9
COc1cc(-c2cc(-c3ccccc3)nc(SCC(=O)Nc3nccs3)c2C#N)cc(OC)c1OC	13.1	-12.2	-2.1	i	i	11.0*	5.3	3.4
SMILES	Beta apoptosis	MC4R antag cAMP	CSC inhib	TMEM16A act	TMEM16A inh	MC4R ag barr	MC4R barr conf	MOR-DOR barr ag
O=C(OCC(O)C(O)C(O)C(SCc1ccccc1)SCc1ccccc1)c1ccccc1 (centres undefined)	nt	6.4	nt	i	nt	17.2*	14.1*	11.2
Cc1cc2c(cc1C)NC(C)CC(=O)N2 (centres undefined)	nt	-3.9	nt	i	nt	-0.9	nt	nt
N#Cc1ccc(-c2cccnc2)nc1SCC(=O)c1ccccc1	-0.7	7.7	43.0	i	i	11.2*	7.0	2.5
Cc1cc(/C=C2\SC(=S)NC2=O)c(C)n1-c1cccc(O)c1	-0.8	25.0	0.9	i	i	-1.1	nt	nt
c1ccc(-c2nnc(-c3c[nH]c4ccccc34)nc2-c2ccccc2)cc1	9.1	7.6	-8.1	i	i	15.3*	-3.9	1.2
O=C(OCC(=O)N1CCCCC1)c1cc(=O)[nH]c2ccccc12	6.9	-4.8	-9.6	i	nt	-0.8	nt	nt
COc1ccc(NC(=O)CSc2nnc(-c3cccs3)n2N)cc1S(N)(=O)=O	-4.4	0.9	7.6	i	nt	-2.3	nt	nt
CC(=O)c1ccc(Nc2nc(C(N)C(C)C)cs2)cc1 (centres undefined)	nt	11.1	nt	nt	nt	-1.0	nt	nt
Cc1[nH]c2ccccc2c1C(=O)CSc1ccc(Cl)cc1	-7.1	-11.3	-22.8	i	i	11.7*	2.9	5.9
C=CCn1c(SCC(=O)Nc2ncc(Cc3ccc(C)c(Cl)c3)s2)nnc1-c1ccncc1	1.9	4.1	1.8	i	i	30.5*	15.7*	3.0
CCOC(=O)Nc1nc(-c2ccc(F)cc2F)cs1	8.0	-5.8	18.7	i	i	-0.9	nt	nt
CCCCC[C@@H]1C=C(C(=O)O)[C@H](c2ccc(F)cc2)N1S(=O)(=O)c1ccc(C)cc1	-11.9	-2.6	nt	nt	nt	1.3	nt	nt
O=C(NC(=S)Nc1ccc2oc(=O)ccc2c1)c1cccc(Cl)c1	-0.9	-3.8	4.3	i	i	19.5*	3.6	4.6
COc1cccc(OCC(=O)N2CCCc3ccccc32)c1	7.6	-0.5	-4.9	i	i	0.3	nt	nt
Cc1ccc(CN2CC(=O)N3[C@H]4c5ccccc5OC[C@@H]4[C@H](c4ccccc4)[C@]3(C)C2=O)cc1	11.8	3.5	19.2	i	nt	0.5	nt	nt
CC1(C)Oc2ccc3ccc(=O)oc3c2/C(=C/N)C1=O	-5.9	4.0	nt	i	i	0.3	nt	nt
